Results taken from ChEMBL document CHEMBL3046583, “Design, synthesis, and insecticidal activity of novel pyrazole derivatives containing α-hydroxymethyl-N-benzyl carboxamide, α-chloromethyl-N-benzyl carboxamide, and 4,5-dihydrooxazole moieties” (2012).

Experiments:
Helicoverpa armigera [1] = assay: Stomach toxicity against third-instars Helicoverpa armigera assessed as larvicidal activity at 110 mg/kg at 25 +/- 1 degC after 3 days; assay type: functional
Procedure, shortened: (§1)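 Diet-incorporation assay on third-instar larvae. Samples dissolved in acetone to the desired final concentrations; 3 mL of test solution mixed evenly into about 27 g of prepared feed, then dispensed into 24-well plates. Run in triplicate at 25 ± 1 °C. Dead/alive scoring 3 days after treatment; mortality corrected by Abbott's formula on a 0–100 scale.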

Helicoverpa armigera [2] = assay: Stomach toxicity against third-instars Helicoverpa armigera assessed as larvicidal activity at 55 mg/kg at 25 +/- 1 degC after 3 days; assay type: functional; procedure, shortened: as §1
Helicoverpa armigera [3] = assay: Stomach toxicity against third-instars Helicoverpa armigera assessed as larvicidal activity at 22 mg/kg at 25 +/- 1 degC after 3 days; assay type: functional; procedure, shortened: as §1
Helicoverpa armigera [4] = assay: Stomach toxicity against third-instars Helicoverpa armigera assessed as larvicidal activity at 11 mg/kg at 25 +/- 1 degC after 3 days; assay type: functional; procedure, shortened: as §1
Plutella xylostella [5] = assay: Stomach toxicity against Plutella xylostella (diamondback moth) assessed as larvicidal activity at 600 mg/kg by leaf dip method; assay type: functional
Plutella xylostella [6] = assay: Stomach toxicity against Plutella xylostella (diamondback moth) assessed as larvicidal activity at 200 mg/kg by leaf dip method; assay type: functional
Tetranychus cinnabarinus [7] = assay: Acaricidal activity against Tetranychus cinnabarinus (carmine spider mite) eggs at 600 mg/kg by leaf dip method; assay type: functional, Egg
Tetranychus cinnabarinus [8] = assay: Acaricidal activity against Tetranychus cinnabarinus (carmine spider mite) eggs at 200 mg/kg by leaf dip method; assay type: functional, Egg
Tetranychus cinnabarinus [9] = assay: Acaricidal activity against Tetranychus cinnabarinus (carmine spider mite) adults at 600 mg/kg by leaf dip method; assay type: functional
Tetranychus cinnabarinus [10] = assay: Acaricidal activity against Tetranychus cinnabarinus (carmine spider mite) adults at 200 mg/kg by leaf dip method; assay type: functional
Tetranychus cinnabarinus [11] = assay: Acaricidal activity against Tetranychus cinnabarinus (carmine spider mite) larvae at 600 mg/kg by leaf dip method; assay type: functional
Tetranychus cinnabarinus [12] = assay: Acaricidal activity against Tetranychus cinnabarinus (carmine spider mite) larvae at 200 mg/kg by leaf dip method; assay type: functional
Aphis craccivora [13] = assay: Larvicidal activity against Aphis craccivora (cowpea aphid) at 600 mg/kg by leaf dip method; assay type: functional
Aphis craccivora [14] = assay: Larvicidal activity against Aphis craccivora (cowpea aphid) at 200 mg/kg by leaf dip method; assay type: functional
Culex pipiens pallens [15] = assay: Larvicidal activity against Culex pipiens pallens (mosquito) at 5 mg/kg; assay type: functional
Culex pipiens pallens [16] = assay: Larvicidal activity against Culex pipiens pallens (mosquito) at 2 mg/kg; assay type: functional

Row | Compound | Activity (Helicoverpa armigera [1]) [%] | Activity (Helicoverpa armigera [2]) [%] | Activity (Helicoverpa armigera [3]) [%] | Activity (Helicoverpa armigera [4]) [%] | Activity (Plutella xylostella [5]) [%] | Activity (Plutella xylostella [6]) [%] | Activity (Tetranychus cinnabarinus [7]) [%] | Activity (Tetranychus cinnabarinus [8]) [%] | Activity (Tetranychus cinnabarinus [9]) [%] | Activity (Tetranychus cinnabarinus [10]) [%] | Activity (Tetranychus cinnabarinus [11]) [%] | Activity (Tetranychus cinnabarinus [12]) [%] | Activity (Aphis craccivora [13]) [%] | Activity (Aphis craccivora [14]) [%] | Activity (Culex pipiens pallens [15]) [%] | Activity (Culex pipiens pallens [16]) [%]
1 | CCCCCOc1ccc(C2COC(c3cc(CC)nn3C)=N2)cc1 (stereo not drawn) | 100 | 100 | 30 | 0 | 30 | 0 | 50 | 40 | 20 | 0 | 30 | 0 | 75 | 20 | 30 | 0
2 | CCc1cc(C2=NC(c3ccc(Oc4ccccc4)cc3)CO2)n(C)n1 (stereo not drawn) | 100 | 100 | 40 | 0 | 70 | 45 | 90 | 50 | 40 | 10 | 70 | 50 | 50 | 20 | 30 | 0
3 | CCc1nn(C)c(C(=O)NC(CO)c2ccc(Cl)cc2)c1Cl (stereo not drawn) | 100 | 100 | 40 | 0 | 30 | 0 | 10 | 0 | 0 | – | 25 | 0 | 100 | 95 | 30 | 0
4 | CCc1cc(C(=O)NC(CCl)c2ccc(Cl)cc2)n(C)n1 (stereo not drawn) | 100 | 100 | 20 | 0 | 30 | 0 | 30 | 0 | 0 | – | 20 | 0 | 30 | 0 | 10 | 0
5 | CCCCCOc1ccc(C(CO)NC(=O)c2c(Cl)c(CC)nn2C)cc1 (stereo not drawn) | 100 | 100 | 30 | 0 | 90 | 30 | 30 | 20 | 15 | 0 | 20 | 0 | 100 | 95 | 20 | 0
6 | CCc1cc(C(=O)NC(CO)c2ccc(Oc3ccccc3)cc2)n(C)n1 (stereo not drawn) | 100 | 100 | 30 | 0 | 90 | 45 | 20 | 0 | 30 | 0 | 0 | – | 95 | 70 | 30 | 0
7 | CCc1nn(C)c(C(=O)NC(CO)c2ccc(C(C)(C)C)cc2)c1Cl (stereo not drawn) | 100 | 100 | 40 | 0 | 80 | 40 | 40 | 0 | 10 | 0 | 25 | – | 100 | 80 | 20 | 0
8 | CCc1cc(C(=O)NC(CO)c2ccc(Cl)cc2)n(C)n1 (stereo not drawn) | 100 | 100 | 50 | 0 | 100 | 60 | 0 | – | 25 | 0 | 25 | 0 | 98 | 75 | 20 | 0
